The test system of one series is Bel-7402. In words: Antiproliferative activity against human Bel7402 cells after 72 hrs by MTT assay. It counts as functional, cell-based. Conditions: Bel-7402, 72 h. In a few lines:
(§1)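 MTT assay with 72 h exposure to graded concentrations in triplicate. MTT solution then DMSO were added, followed by 10 min at room temperature, with absorbance read at 490 nm. IC50 is reported as the mean of three independent experiments. 5-FU served as positive control.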

Another series deals with Bel7402/5-FU. Description: Antiproliferative activity against human Bel7402/5-FU cells after 72 hrs by MTT assay. It counts as functional, cell-based. The procedure, abridged: as §1
The next series relates to L02. In words: Antiproliferative activity against human LO2 cells after 72 hrs by MTT assay. It counts as cell-based. Conditions: L02, 72 h. The procedure, abridged:
as §1

In another series the test system is PC-3. Description: Antiproliferative activity against human PC3 cells after 72 hrs by MTT assay. It is filed as functional, cell-based. Conditions: PC-3, 72 h. In a few lines: as §1
The subject of another series is HL-60. Description: Antiproliferative activity against human HL60 cells after 72 hrs by MTT assay. Conditions: HL-60, 72 h. It is filed as functional, cell-based. In a few lines: as §1
Series [1] is described as follows: Selectivity index, ratio of IC50 for human LO2 cells to IC50 for human Bel7402 cells. It is filed as toxicity. As to conditions: LO2 cells versus Bel7402 cells, read-out: Ratio IC50. In a few lines:
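SI was calculated as IC50 in L-02 normal liver cells divided by IC50 in Bel-7402 cells, both from the 72 h MTT assay.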

pIC50: −log10 of the molar value. Where only a bound is given, the exact number is not on record here.

As to `O=C(O)CCCc1ccc(N(CCCl)CCCl)cc1` [CHLORAMBUCIL], the pIC50 in the series on Bel-7402, in the series with Bel7402/5-FU and in the series on L02 was less than 4.00 throughout.

For the compound `C=C1C(=O)[C@@]23C(=O)O[C@H]4CCC(C)(C)[C@H]5C(=O)OC[C@@]45[C@@H]2CC[C@@H]1[C@H]3OC(=O)CCCc1ccc(N(CCCl)CCCl)cc1`, the pIC50 was 5.51 in the series on Bel-7402; 5.26 with PC-3; 4.81 in the series with Bel7402/5-FU; 5.00 in the series on HL-60; 4.30 with L02. Moreover, in series [1], the selectivity ratio amounted to 16.3.

In the case of `C=C1C(=O)[C@@]23C(=O)O[C@H]4CCC(C)(C)[C@H]5[C@H](OC(=O)CCC(=O)N[C@@H](Cc6ccc(N(CCCl)CCCl)cc6)C(=O)OC)OC[C@@]45[C@@H]2CC[C@@H]1[C@H]3OC(=O)CCC(=O)N[C@@H](Cc1ccc(N(CCCl)CCCl)cc1)C(=O)OC`, the pIC50 in the series with Bel-7402 was 5.24; in the series on PC-3, less than 4.00; with Bel7402/5-FU it was 5.10; with HL-60 it was 4.75; in the series on L02, less than 4.00.

On to `C=C1C(=O)[C@@]23C(=O)O[C@H]4CCC(C)(C)[C@H]5[C@H](O)OC[C@@]45[C@@H]2CC[C@@H]1[C@H]3O`, for which the negative logarithm of the IC50 (pIC50) in the series with Bel-7402 is 4.49; with PC-3, 4.51; in the series on Bel7402/5-FU, 4.35; in the series with HL-60, 4.55; with L02, 4.57. In addition, in series [1], the selectivity ratio is 0.8.

`C=C1C(=O)[C@]23[C@H](O)[C@H]1CC[C@H]2[C@@]12CO[C@]3(O)[C@@H](O)[C@@H]1C(C)(C)CC[C@@H]2O` [ORIDONIN]: the pIC50 is 5.13 in the series on Bel-7402; 4.96 with PC-3; 4.98 with Bel7402/5-FU; 4.84 in the series on HL-60; 4.72 with L02. Further, the selectivity ratio in series [1] was 2.6.

In the series with Bel7402/5-FU, `O=c1[nH]cc(F)c(=O)[nH]1` [FLUOROURACIL] gave a negative-log IC50 (pIC50) of less than 4.10.

Take `C=C1C(=O)[C@@]23C(=O)O[C@H]4CCC(C)(C)[C@H]5C(=O)OC[C@@]45[C@@H]2CC[C@@H]1[C@H]3O`: the pIC50 in the series with PC-3 was 4.65; with Bel7402/5-FU it was 4.71; in the series on HL-60, 4.69; in the series with L02, 4.59. Moreover, the selectivity ratio in series [1] worked out at 1.6.

As for `COC(=O)[C@H](Cc1ccc(N(CCCl)CCCl)cc1)NC(=O)CCC(=O)O`, the pIC50 was 4.33 in the series with Bel-7402; 4.24 in the series with PC-3; less than 4.00 in the series with Bel7402/5-FU; 4.91 in the series with HL-60; 4.16 with L02. The selectivity ratio in series [1] came to 1.5.

For the compound `C=C1C(=O)[C@@]23C(=O)O[C@H]4CCC(C)(C)[C@H]5C(=O)OC[C@@]45[C@@H]2CC[C@@H]1[C@H]3OC(=O)c1ccc(N(CCCl)CCCl)cc1`, the pIC50 is 5.80 in the series with Bel-7402; 5.15 in the series with PC-3; 5.54 with Bel7402/5-FU; 5.25 with HL-60; 4.20 in the series with L02. For the same compound, the selectivity ratio in series [1] amounted to 39.3.

Regarding `C=C1C(=O)[C@@]23C(=O)O[C@H]4CCC(C)(C)[C@H]5[C@H](O)OC[C@@]45[C@@H]2CC[C@@H]1[C@H]3OC(=O)CCCc1ccc(N(CCCl)CCCl)cc1`, the pIC50 is 5.68 with Bel-7402; 5.14 in the series on PC-3; 5.07 with Bel7402/5-FU; 5.20 with HL-60; 4.16 with L02. The selectivity ratio in series [1] turned out to be 33.6.

For `C=C1C(=O)[C@@]23C(=O)O[C@H]4CCC(C)(C)[C@H]5C(=O)OC[C@@]45[C@@H]2CC[C@@H]1[C@H]3OC(=O)CCC(=O)N[C@@H](Cc1ccc(N(CCCl)CCCl)cc1)C(=O)OC`, the negative-log IC50 (pIC50) is 5.19 with Bel-7402; less than 4.00 with PC-3; 4.89 in the series on Bel7402/5-FU; 4.73 with HL-60; less than 4.00 in the series on L02.

The values are drawn from ChEMBL document CHEMBL4229335 (Eur J Med Chem, 2018).
